# ERp5 inh – inhibitors of ERp5-driven insulin aggregation, primary screen, biochemical, turbidity, absorbance 650 nm, single point. inhibition, % at 9.99 µM. 90 min. 350,000 compounds, 0.05% hits;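 active = mean replicate inhibition above about 25%, with every replicate also reaching it, limit read from the data, passing the limit was not always enough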
# Target sequence (Q15084 whole entry, looked up): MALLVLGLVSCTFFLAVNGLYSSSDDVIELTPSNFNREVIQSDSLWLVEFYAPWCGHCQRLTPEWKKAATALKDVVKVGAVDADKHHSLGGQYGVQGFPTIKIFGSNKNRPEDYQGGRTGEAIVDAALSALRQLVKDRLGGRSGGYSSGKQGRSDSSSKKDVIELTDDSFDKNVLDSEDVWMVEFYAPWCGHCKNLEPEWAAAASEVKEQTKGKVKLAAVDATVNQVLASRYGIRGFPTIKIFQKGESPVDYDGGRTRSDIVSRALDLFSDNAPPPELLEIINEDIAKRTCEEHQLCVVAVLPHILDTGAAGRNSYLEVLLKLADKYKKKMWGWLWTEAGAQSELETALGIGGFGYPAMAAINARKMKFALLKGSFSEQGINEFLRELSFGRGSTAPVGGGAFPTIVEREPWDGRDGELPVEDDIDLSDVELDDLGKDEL
# PDI turbidity – inhibitors of human PDI, primary screen, biochemical, turbidity, single point, plate reader; Protein disulfide-isomerase (Homo sapiens), P07237; PDI insulin aggregation turbidity, A650, 90 min; inhibition, % at 10 µM; 350,000 compounds, 0.052% hits;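 active = mean inhibition across replicates of 30% or more, whatever share of single replicates reach that level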
# TbMetRS inhib – T. brucei MetRS inhibitors, primary screen, biochemical, luminescence. methionyl-tRNA synthetase (Trypanosoma brucei brucei). purified T. brucei MetRS, ATP depletion, Kinase-Glo luminescence. inhibition, % at 11.9 µM. 360,000 compounds, 0.4% hits. AID 624268, 2012;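 active = inhibition above a per-plate cutoff of the control wells' mean inhibition plus 3 SD, cut at about 5.5% in these data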;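 note: 0% = DMSO wells median and 100% = median of wells with control inhibitor compound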
#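 technique = Kinase-Glo luminescence, ATP depletion format | system = purified MetRS (methionyl-tRNA synthetase) enzyme from Trypanosoma brucei | timing = 15 min preincubation, 2 h reaction, all 25 °C | evaluation = percent inhibition versus plate control medians | dosing = single dose, 11.9 µM final nominal, 0.9% final DMSO | also added = substrates ATP, L-methionine and bulk Escherichia coli tRNA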
# Tb MetRS conf – T. brucei MetRS inhibitors, confirmation, biochemical, luminescence; inhibition, % at 11.9 µM; T. brucei MetRS enzyme, luminescence (ATP depletion); 1,400 compounds, 93% hits; shares compounds with TbMetRS inhib; AID 624412, 2012; in the data active = inhibition above about 7%
# Jurkat tox – Jurkat T cell cytotoxicity, cytotoxicity control for T. brucei MetRS inhibitor project, luminescence, high throughput | shares compounds with TbMetRS inhib | Jurkat cells viability, ATP luminescence | inhibition, % at 8.3 µM | 1,400 compounds, 12% hits | AID 624413, 2012; in the data active = inhibition above about 15%;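 note: 0% = vehicle and 100% = reference inhibitor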
# Tb MetRS inh FP – T. brucei MetRS inhibitors, orthogonal assay for T. brucei MetRS inhibitor project, biochemical, fluorescence polarization | shares compounds with TbMetRS inhib | inhibition, % at 11.9 µM | purified T. brucei MetRS | AID 651607, 2012 | 1,400 compounds, 44% hits; in the data active = inhibition above about 17%;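 note: 0% = vehicle wells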
# * marks the source's active call; other numbers are inactive results; nt = no result shown. This is a sample that favours compounds with a hit; in the whole collection about 0.4% have one here.
SMILES,ERp5 inh,PDI turbidity,TbMetRS inhib,Tb MetRS conf,Jurkat tox,Tb MetRS inh FP
COc1ccc2c(CC(=O)OCC(=O)Nc3ccc(S(N)(=O)=O)cc3)coc2c1,5,-2,0,nt,nt,nt
CC(C)(C)C1c2[nH]c3ccccc3c2CCN1Cc1cccc(OCCO)c1 (configuration not stated),0,6,9.1*,7.1*,3,6
O=C(Cc1ccncc1)NCC[C@H]1CC[C@H](NC(=O)Nc2ccc(F)cc2)[C@@H](CO)O1,-3,nt,nt,nt,nt,nt
CC(=O)Nc1ccc(CN2CCc3c([nH]c4ccccc34)C2C(C)(C)C)cc1 (configuration not stated),4,-2,0,nt,nt,nt
OC(c1cc(Cl)cc(Cl)c1)c1ncc(-c2cccc(F)c2)[nH]1 (configuration not stated),-4,2,42*,77*,-1,55*
Nc1ncccc1OCc1cccc(C(F)(F)F)c1,-1,-10,-1,nt,nt,nt
COc1cccc(C2c3[nH]c4ccccc4c3C[C@H]3C(=O)N(CCCCCO)CC(=O)N23)c1 (some centres not stated),2,2,10.0*,21*,10,1
Nc1cc(C(=O)OCC(=O)NCCNC(=O)COC(=O)c2ccc(Cl)c(N)c2)ccc1Cl,-4,-3,11*,30*,-2,8
COc1ccc(CN(C)C[C@@H]2Oc3ccc(NC(=O)Cc4cn(C)c5ccccc45)cc3CC(=O)N([C@@H](C)CO)C[C@@H]2C)cc1,-1,nt,nt,nt,nt,nt
O=S(=O)(N[C@H]1CC[C@H](CCn2cc(-c3cccnc3)nn2)O[C@@H]1CO)c1ccccc1,4,nt,nt,nt,nt,nt
O=C(C[C@H]1CC[C@H]2[C@@H](COC[C@H](O)CN2Cc2cc(F)cc(F)c2)O1)NC1CCCC1,-1,nt,nt,nt,nt,nt
OC(c1ccc(F)c(F)c1)c1ncc(-c2ccc(Cl)cc2)[nH]1 (configuration not stated),1,-10,5,nt,nt,nt
CN(C)c1cc(Cl)c2nonc2c1N,8,0,5.7*,4,0,2
C[C@@H]1CN([C@@H](C)CO)C(=O)c2cc(NC(=O)C3CCCCC3)ccc2O[C@@H](C)CCCCO[C@@H]1CN(C)Cc1ccc2c(c1)OCO2,2,nt,nt,nt,nt,nt
Cc1cc(C)cc(C(O)c2ncc(-c3ccc4ccccc4c3)[nH]2)c1 (configuration not stated),2,6,7.5*,30*,7,17*
O=C(NCc1ccncc1)c1ccc2nc([C@@H]3O[C@H](CO)[C@H](O)[C@H](O)[C@H]3O)[nH]c2c1,0,0,0,nt,nt,nt
O=C1[C@@H]2Cc3c([nH]c4ccccc34)C(c3cccc([N+](=O)[O-])c3)N2C(=O)CN1CCCO (some centres not stated),-2,-2,96*,95*,-1,93*
Cc1ccc(NC(=S)Nc2cccc(-c3n[nH]c(=S)o3)c2)cc1,3,-3,1,nt,nt,nt
COc1ccc(S(=O)(=O)N(C)C[C@@H]2OCCCC[C@@H](C)Oc3ccc(NS(=O)(=O)c4cccs4)cc3C(=O)N([C@H](C)CO)C[C@H]2C)cc1,-2,nt,nt,nt,nt,nt
O=C(NCc1ccccc1Cl)c1csc([C@@H]2C[C@H](O)[C@@H](CO)O2)n1,-1,-7,0,nt,nt,nt
O=C(NCc1nc2ccccc2[nH]1)C1=C[C@H](C2CCCCC2)C[C@H](OCc2ccc(CO)cc2)O1,-1,5,5,nt,nt,nt
C[C@@H]1CCCCO[C@H](CN(C)C)[C@H](C)CN([C@H](C)CO)C(=O)c2cc(NC(=O)Nc3cccc4ccccc34)ccc2O1,3,nt,nt,nt,nt,nt
Cc1cc(C)cc(C(O)c2ncc(-c3ccccc3C(F)(F)F)[nH]2)c1 (configuration not stated),0,16,1,nt,nt,nt
COc1cccc(C2c3[nH]c4ccccc4c3C[C@H]3C(=O)N(CCCOC(C)C)CC(=O)N23)c1 (some centres not stated),10,-17,3,nt,nt,nt
CCNC(=O)[C@@H]1[C@@H](CO)[C@@H]2Cn3c(ccc(C4=CCCC4)c3=O)[C@@H]2N1CC1CC1,-1,nt,nt,nt,nt,nt
SMILES,ERp5 inh,PDI turbidity,TbMetRS inhib,Tb MetRS conf,Jurkat tox,Tb MetRS inh FP
CCCC(=O)OCC(=O)Nc1ccc2c(c1)OCO2,0,-6,-1,nt,nt,nt
CO[C@H]1CN(C)C(=O)c2cc(NC(=O)c3cc(C)on3)ccc2OC[C@@H](C)N(C(=O)C2CC2)C[C@@H]1C,2,nt,nt,nt,nt,nt
O=C1[C@@H]2Cc3c([nH]c4ccccc34)C(c3ccc([N+](=O)[O-])cc3)N2C(=O)CN1C1CC1 (some centres not stated),2,0,9.4*,20*,9,8
Cc1ccc(C2c3[nH]c4ccccc4c3C[C@H]3C(=O)N(c4ccccc4C(=O)N4CCC[C@@H]4C(=O)O)C(=O)N23)cc1 (some centres not stated),0,nt,4,nt,nt,nt
COc1ccc(N2CCN(C3CC(=O)N(Cc4ccccc4)C3=O)CC2)cc1 (configuration not stated),2,-3,0,nt,nt,nt
O=C(Nc1ccccc1F)N[C@@H]1CC[C@@H](CCNC(=O)C2CCC2)O[C@@H]1CO,-1,nt,nt,nt,nt,nt
O=C(NCc1nc2ccccc2[nH]1)C1=C[C@H](C2CCCCC2)C[C@H](OCCCCO)O1,0,3,59*,75*,7,53*
O=C(C[C@H]1C[C@H]2c3cc(NS(=O)(=O)c4ccc(F)cc4)ccc3O[C@H]2[C@@H](CO)O1)N1CCCCC1,4,nt,nt,nt,nt,nt
OC(c1ccc(Cl)c(Cl)c1)c1ncc(-c2cccc(F)c2)[nH]1 (configuration not stated),1,-3,1,nt,nt,nt
COc1ccc(C(=O)Nc2ccc(S(=O)(=O)Nc3cnc4ccccc4n3)cc2)cc1,1,8,0,nt,nt,nt
O=[N+]([O-])c1ccc(N2CCN(c3ccccc3O)CC2)c(Cl)c1,nt,-1,7.0*,12*,18*,1
COc1ccc2c(CC(=O)OCC(=O)Nc3ccc4c(c3)OCO4)coc2c1,nt,-2,10.0*,15*,-7,8
O=C1CCC(=O)N1OCCCOc1ccc(Br)cc1Cl,nt,5,7.0*,15*,-1,33*
CO[C@H]1CN(C)C(=O)c2ccc(NC(=O)Nc3ccccc3F)cc2OC[C@H](C)N(C)C[C@H]1C,4,nt,nt,nt,nt,nt
COc1ccc(S(=O)(=O)N(C)C[C@H]2Oc3ncc(C#CC4(O)CCCC4)cc3C(=O)N([C@H](C)CO)C[C@H]2C)cc1,-5,nt,nt,nt,nt,nt
O=C(NCc1ccccc1Cl)c1ccc2sc([C@H]3C[C@H](O)[C@@H](CO)O3)nc2c1,-1,-7,0,nt,nt,nt
COCCN1CC(=O)N2C(c3cccc(C)c3)c3[nH]c4ccccc4c3C[C@H]2C1=O (some centres not stated),-2,2,4,nt,nt,nt
O=C(NCc1cc(Cl)cc(Cl)c1)c1csc(COCCO)n1,1,-9,43*,66*,6,44*
CN1CC(=O)N2C(c3ccc(Cl)cc3)c3[nH]c4ccccc4c3C[C@H]2C1=O (some centres not stated),4,-11,7.2*,18*,43*,0

# Compound activity as filed in PubChem.
